In brackets after ≈: the same amount, converted by molar mass. Several values for one entry are separate records, joined by “and”; a condition that tells them apart may be missing. Equal values may be shown once. Entries after “also recorded” stand apart in the source; their conditions may differ.
Tests used:
[1] = SAD: M5717 whole-blood pharmacokinetics; assay type: in vivo, human; settings: for Vd/F / half-life / AUC(0-inf) / AUC(0-t): whole blood; for AUC(0-t): SAD 2100 mg oral, N=1
[2] = oral administration of 3–5 mg/kg; cited from earlier work
[3] = Volunteer infection study; assay type: in vivo, human
Method in brief: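 Intravenously inoculated, blood-stage P falciparum-infected healthy volunteers received one fasted oral dose (150, 400 or 800 mg). They stayed in the clinic until day 4, then attended outpatient follow-up to day 44.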

Plasmodium falciparum [4] = assay: VIS: parasite clearance kinetics and recrudescence; assay type: in vivo; settings: for PRR48 (95% CI), second phase: cohort estimate
Method in brief: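 Volunteers were given about 2800 viable P falciparum-infected erythrocytes intravenously on day −8. Parasitaemia was measured by qPCR of the 18S rRNA gene, twice daily from day 4 after inoculation. A single fasted oral dose (150, 400 or 800 mg) was given when parasitaemia was expected to reach ≥5000 parasites/mL. […] Recrudescence was followed to day 28; artemether–lumefantrine was given on recrudescence or at day 21.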

CYP3A4 = settings: preclinical studies, no reference given; cited from earlier work
[5] = VIS: M5717 whole-blood pharmacokinetics; assay type: in vivo; settings: human, po
Method in brief: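 Healthy malaria-naive adults (18–55 y) were inoculated intravenously with about 2800 viable P falciparum-infected erythrocytes on day −8. On day 1 they took a single oral capsule dose (150, 400 or 800 mg) with 250 mL water after fasting ≥8 h, with no food until 4 h. The test compound was measured in whole blood (LLOQ 1 ng/mL), giving AUC0–∞, apparent terminal t½ and Vz/F.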

Plasmodium falciparum [6] = settings: cited from earlier work
[7] = Single ascending dose study; assay type: in vivo, human
Plasmodium spp = settings: cited from earlier work
M5717-resistant mutants = settings: pyronaridine partnered with M5717; cited from earlier work
[8] = SAD 2100 mg single oral dose, N=1
[9] = SAD, all 49 participants dosed with M5717

Compound: O=C(NCCN1CCCC1)c1cc(-c2ccc(CN3CCOCC3)cc2)nc2ccc(F)cc12 [M5717]
- Time of peak whole-blood concentration after dosing ([1]; across dose levels, SAD and VIS): approximately 2 h
- Time with M5717 concentration at least 3 ng/mL in all participants ([1]; doses of 150 mg and higher): at least 168 h
- Time with M5717 concentration 10 ng/mL or higher in all participants ([1]; doses of 400 mg or higher): at least 168 h
- Terminal half-life predicted before the study ([1]; human, prediction before the study): 250 h
- Vd/F ([1]; human, oral): 5880 to 9510 L
- half-life ([1]; human, oral): 106 to 193 h
- half-life ([1]; human, oral, 200 mg): 133 to 145 h
- AUC(0-inf) ([1]; human, po, 50 mg): 997 ng·h/mL
- Vd/F ([1]; human, po, 50 mg): 7640 L
- half-life ([1]; human, po, 50 mg): 133 h
- AUC(0-inf) ([1]; human, po, 100 mg): 1710 ng·h/mL
- Vd/F ([1]; human, po, 100 mg): 8890 L
- half-life ([1]; human, po, 100 mg): 133 h
- AUC(0-inf) ([1]; human, po, 200 mg): 3500 ng·h/mL
- Vd/F ([1]; human, po, 200 mg): 9510 L
- half-life ([1]; human, po, 200 mg): 145 h
- Vd/F ([1]; human, po, 400 mg): 7100 L
- half-life ([1]; human, po, 400 mg): 155 h
- Vd/F ([1]; human, po, 600 mg): 7160 L
- half-life ([1]; human, po, 600 mg): 181 h
- Vd/F ([1]; human, po, 1000 mg): 6770 L
- half-life ([1]; human, po, 1000 mg): 169 h
- Vd/F ([1]; human, po, 1250 mg): 6830 L
- half-life ([1]; human, po, 1250 mg): 180 h
- Vd/F ([1]; human, po, 1800 mg): 7060 L
- half-life ([1]; human, po, 1800 mg): 181 h
- AUC(0-inf) ([1]; human, po, 2100 mg): 43000 ng·h/mL
- Vd/F ([1]; human, po, 2100 mg): 7870 L
- half-life ([1]; human, po, 2100 mg): 140 h
- AUC(0-t) ([1]; human, po, 2100 mg, AUC0–144h): 27200 ng·h/mL
- AUC(0-t) ([1]; human, po, 2100 mg, AUC0–t): 42200 ng·h/mL
- Half-life in preclinical animal studies [2]: 18 to 20 h
- Any adverse event ([3]; VIS 150 mg single oral dose): 6 (100%) n (%)
- Any adverse event related to study treatment ([3]; VIS 150 mg single oral dose): 0 n (%)
- Moderate adverse event (grade 2) ([3]; VIS 150 mg single oral dose): 2 (33%) n (%)
- Moderate adverse event (grade 2) related to study treatment ([3]; VIS 150 mg single oral dose): 0 n (%)
- Severe adverse event (grade 3) ([3]; VIS 150 mg single oral dose): 0 n (%)
- Any adverse event ([3]; VIS 400 mg single oral dose): 8 (100%) n (%)
- Moderate adverse event (grade 2) ([3]; VIS 400 mg single oral dose): 3 (38%) n (%)
- Moderate adverse event (grade 2) related to study treatment ([3]; VIS 400 mg single oral dose): 0 n (%)
- Severe adverse event (grade 3) ([3]; VIS 400 mg single oral dose): 0 n (%)
- Any adverse event ([3]; VIS 800 mg single oral dose): 7 (88%) n (%)
- Any adverse event related to study treatment ([3]; VIS 800 mg single oral dose): 0 n (%)
- Moderate adverse event (grade 2) ([3]; VIS 800 mg single oral dose): 2 (25%) n (%)
- Moderate adverse event (grade 2) related to study treatment ([3]; VIS 800 mg single oral dose): 0 n (%)
- Severe adverse event (grade 3) ([3]; VIS 800 mg single oral dose): 1 (13%) n (%)
- Participants with at least one adverse event after M5717 dosing ([3]; VIS, all 22 participants): 21 (95%) n (%)
- Time of recrudescence after M5717 dosing (Plasmodium falciparum [4]; VIS 150 mg, individual participants): 10 days and 11 days and 19 days
- Recrudescence incidence (Plasmodium falciparum [4]; VIS 150 mg, six participants): 50%
- PRR48 (95% CI), second phase (Plasmodium falciparum [4]; VIS 400 mg single oral dose, N=6): 5127 (1006 to 26 132)
- Time of recrudescence after M5717 dosing (Plasmodium falciparum [4]; VIS 400 mg, both participants): 12 days
- Recrudescence incidence (Plasmodium falciparum [4]; VIS 400 mg, eight participants): 25%
- PRR48 (95% CI), second phase (Plasmodium falciparum [4]; VIS 800 mg single oral dose, N=7): 436 (179 to 1061)
- Recrudescence (Plasmodium falciparum [4]; VIS 800 mg, up to 21 days after dosing): No recrudescence
- Duration of initial slow parasite clearance phase (Plasmodium falciparum [4]; VIS 150, 400, 800 mg): 35 to 55 h
- Parasite clearance following M5717 dosing (Plasmodium falciparum [4]; VIS 150, 400, 800 mg): all participants
- Active or toxic metabolites (CYP3A4): no active or toxic metabolites identified
- AUC(0-inf) ([5]; 150 mg): 3100 ng·h/mL
- Vd/F ([5]; 150 mg): 5880 L
- half-life ([5]; 150 mg): 106 h
- Vd/F ([5]; 400 mg): 6530 L
- half-life ([5]; 400 mg): 146 h
- Vd/F ([5]; 800 mg): 8890 L
- half-life ([5]; 800 mg): 193 h
- Potency against Plasmodium falciparum (Plasmodium falciparum [6]): nanomolar potency
- M5717-related dizziness ([7]; 1800 mg only): three
- M5717-related blurred vision ([7]; 1800 mg or 2100 mg groups only): four
- M5717-related oral hypoesthesia ([7]; 1800 mg or 2100 mg groups only): three
- Any adverse event ([7]; SAD 50 mg single oral dose): 6 (100%) n (%)
- Moderate adverse event (grade 2) ([7]; SAD 50 mg single oral dose): 1 (17%) n (%)
- Moderate adverse event (grade 2) related to study treatment ([7]; SAD 50 mg single oral dose): 0 n (%)
- Severe adverse event (grade 3) ([7]; SAD 50 mg single oral dose): 1 (17%) n (%)
- Any adverse event ([7]; SAD 100 mg single oral dose): 5 (83%) n (%)
- Moderate adverse event (grade 2) ([7]; SAD 100 mg single oral dose): 1 (17%) n (%)
- Moderate adverse event (grade 2) related to study treatment ([7]; SAD 100 mg single oral dose): 0 n (%)
- Severe adverse event (grade 3) ([7]; SAD 100 mg single oral dose): 0 n (%)
- Any adverse event ([7]; SAD 200 mg single oral dose): 3 (50%) n (%)
- Moderate adverse event (grade 2) ([7]; SAD 200 mg single oral dose): 0 n (%)
- Moderate adverse event (grade 2) related to study treatment ([7]; SAD 200 mg single oral dose): 0 n (%)
- Severe adverse event (grade 3) ([7]; SAD 200 mg single oral dose): 0 n (%)
- Any adverse event ([7]; SAD 400 mg single oral dose): 4 (67%) n (%)
- Moderate adverse event (grade 2) ([7]; SAD 400 mg single oral dose): 0 n (%)
- Moderate adverse event (grade 2) related to study treatment ([7]; SAD 400 mg single oral dose): 0 n (%)
- Severe adverse event (grade 3) ([7]; SAD 400 mg single oral dose): 0 n (%)
- Any adverse event ([7]; SAD 600 mg single oral dose): 3 (50%) n (%)
- Moderate adverse event (grade 2) ([7]; SAD 600 mg single oral dose): 1 (17%) n (%)
- Moderate adverse event (grade 2) related to study treatment ([7]; SAD 600 mg single oral dose): 0 n (%)
- Severe adverse event (grade 3) ([7]; SAD 600 mg single oral dose): 0 n (%)
- Any adverse event ([7]; SAD 1000 mg single oral dose): 4 (67%) n (%)
- Moderate adverse event (grade 2) ([7]; SAD 1000 mg single oral dose): 0 n (%)
- Moderate adverse event (grade 2) related to study treatment ([7]; SAD 1000 mg single oral dose): 0 n (%)
- Severe adverse event (grade 3) ([7]; SAD 1000 mg single oral dose): 0 n (%)
- Any adverse event ([7]; SAD 1250 mg single oral dose): 5 (83%) n (%)
- Moderate adverse event (grade 2) ([7]; SAD 1250 mg single oral dose): 1 (17%) n (%)
- Moderate adverse event (grade 2) related to study treatment ([7]; SAD 1250 mg single oral dose): 1 (17%) n (%)
- Severe adverse event (grade 3) ([7]; SAD 1250 mg single oral dose): 0 n (%)
- Any adverse event ([7]; SAD 1800 mg single oral dose): 6 (100%) n (%)
- Moderate adverse event (grade 2) ([7]; SAD 1800 mg single oral dose): 0 n (%)
- Moderate adverse event (grade 2) related to study treatment ([7]; SAD 1800 mg single oral dose): 0 n (%)
- Severe adverse event (grade 3) ([7]; SAD 1800 mg single oral dose): 0 n (%)
- Any adverse event [7, 8]: 1 (100%) n (%)
- Any adverse event related to study treatment [7, 8]: 1 (100%) n (%)
- Moderate adverse event (grade 2) [7, 8]: 1 (100%) n (%)
- Moderate adverse event (grade 2) related to study treatment [7, 8]: 1 (100%) n (%)
- Severe adverse event (grade 3) [7, 8]: 0 n (%)
- Serious adverse events ([7]; SAD and VIS): No adverse event was serious; also recorded: No serious adverse events
- Severity of adverse events related to M5717 ([7]; SAD and VIS): mild or moderate
- Vital signs, ECGs, clinical laboratory parameters ([7]; SAD and VIS): No dose-related trends
- Participants with adverse events related to M5717 [7, 9]: 12 (24%) n (%)
- Participants with at least one adverse event [7, 9]: 37 (76%) n (%)
- Dose up to which M5717 is well tolerated ([7]; single oral dose, healthy adults): ≤ 1250 mg
- Minimum inhibitory concentration (MIC) (Plasmodium spp; estimated in mice): 3 ng/mL (≈ 6.49 nM)
- Minimum parasiticidal concentration (Plasmodium spp; estimated in mice): 10 ng/mL
- Lag in antimalarial activity (Plasmodium spp; in vitro and in the mouse efficacy model): 24 to 48 h

Compound: COc1ccc2nc3cc(Cl)ccc3c(Nc3cc(CN4CCCC4)c(O)c(CN4CCCC4)c3)c2n1 [pyronaridine]
- Selection of M5717-resistant mutants (M5717-resistant mutants): prevented selection of M5717-resistant mutants
